STAT3 inh = IL-6 driven STAT3 reporter inhibitors, primary screen, U3A cells, luciferase, luminescence, MLSCN library. IL-6 STAT3-luciferase reporter; host cell line lacks STAT1. AID 862, 2007. inhibition, % at 5.5 µM. 190,000 tested, 0.89% active;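 active means inhibition above the mean inhibition across all screened compounds plus 3 SD, cut at about 44% in these data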;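 further: 0% = DMSO only wells and 100% = 100 µM nifuroxazide control wells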
STAT1 blocker = STAT1 signaling inhibitors, primary screen, cell-based, HTS, luciferase reporter; inhibition, % at 5.5 µM; NIH 3T3 STAT1-luciferase reporter, IFN-gamma, luminescence; 200,000 tested, 0.35% active;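 active means inhibition above a set limit, the mean inhibition across all tested compounds plus 3 SD, cut at about 34% in these data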;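 further: 0% = IFN-gamma with DMSO and 100% = IFN-gamma with 300 µM nifuroxazide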
NF-kB neuron act = activators of NF-kB expression in neurons, primary screen, cell-based, HTS. human neuronal cells, NF-kB reporter expression; stronger effect = higher value. fold change at 12.5 µM. 190,000 tested, 1.6% active. AID 1239, 2008; in the data active means fold change above about 3.3
STAT1 act = STAT1 signaling activators, primary screen, cell-based, HTS, luciferase reporter | NIH 3T3 STAT1-luciferase reporter, IFN-gamma, luminescence; 100% = IFN-gamma alone, no compound | activation (% of control), % at 5.5 µM | 200,000 tested, 2.6% active | AID 932, 2007;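 active means activation above the screen-wide mean activation plus 3 SD, cut at about 130% in these data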;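 further: raw ratio to IFN-gamma control signal so 100% means no change and 0% no light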
APP 5'UTR act = activators of APP 5'UTR luciferase reporter, primary screen, SH-SY5Y cells. SH-SY5Y APP 5'UTR luciferase reporter, luminescence; zero percent = DMSO vehicle wells. activation, % at 2 µM. 190,000 tested, 1% active. AID 1276, 2008;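 active means activation above a set limit, based on mean plus 3 SD of controls, cut at about 140% in these data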
STAT3 act = IL-6 driven STAT3 reporter potentiators, primary screen, U3A cells, luciferase, luminescence, MLSCN library; IL-6 STAT3-luciferase reporter; 100% = signal with IL-6 EC80 alone; activation (% of control), % at 5.6 µM; 190,000 tested, 0.91% active; AID 871, 2007;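 active means activation above the screen-wide mean of compound activation plus 3 SD, cut at about 130% in these data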;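 further: 0% = background luminescence of wells with medium and substrate only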
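Material: STAT3-luciferase reporter U3A cells; Probe or stimulus: IL-6 (33 ng/mL); Incubation: compound pre-incubation 1 h before IL-6, then 6 h stimulation at 37 °C; Technique: luminescence from STAT3-driven luciferase reporter; Evaluation: % activation versus median of IL-6-stimulated wells; Controls: IL-6-only high control.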
Active calls of the source: *; . = not tested or not shown. Only some compounds are listed: those with a hit (about 5.1% of all), similar ones and a draw of the others.

SMILES | STAT3 inh | STAT1 blocker | NF-kB neuron act | STAT1 act | APP 5'UTR act | STAT3 act
CCc1ccc(C(=O)COC(=O)c2cccs2)cc1 | 26 | -23 | 1.8 | 115 | 156* | 80
NC(=O)CCn1ccc2ccccc21 | 0 | -6 | 0.96 | 104 | 23 | 105
O=C(Nc1cccc([N+](=O)[O-])c1)c1ccc2c(c1)OCCO2 | -8 | -44 | 2.4 | 139* | 91 | 104
COc1ccc(NC(=O)/C=C/c2ccccc2)c([N+](=O)[O-])c1 | -9 | -54 | 1.4 | 147* | 76 | 107
NNC(=O)c1ccc(COc2ccccc2)cc1 | 14 | 0 | 1.2 | 100 | -2 | 92
COc1ccc(C(=O)N/N=C/C2CC=CCC2)cc1OC (stereo not given) | 5 | -2 | 1.1 | 101 | -5 | 97
CC(=O)Nc1c(C(=O)N2CCOCC2)sc2nc3c(cc12)COC(C)(C)C3 | -3 | -1 | 1.1 | 101 | 5 | 104
CCCc1nc2c(nnn2Cc2ccccc2Cl)c(=O)[nH]1 | 3 | -1 | 1.1 | 99 | -10 | 101
O=C(O)c1cccc(N/N=C/C2=C(Cl)c3cc(Cl)ccc3SC2)c1 | 20 | -28 | 5.2* | 126 | 195* | 87
COc1cc(/C=N/NC(=O)c2cccnc2)ccc1OCC(=O)N1CCOCC1 | -2 | 6 | 1.2 | 94 | -12 | 107
COc1ccc(NC(=O)c2oc3ccccc3c2NC(=O)c2ccc3c(c2)OCO3)cc1 | 22 | 3 | 0.48 | 97 | -6 | 84
Cc1csc(Nc2cccc3ccccc23)n1 | 16 | -4 | 1.4 | 104 | 22 | 88
C=CCNC(=S)NNc1nc2c(c(=O)[nH]1)C1(CCCCC1)Cc1ccccc1-2 | -4 | 9 | 1.3 | 92 | 20 | 106
CCOC(=O)N1CCN(c2nc3ccccc3nc2C(C#N)S(=O)(=O)c2ccc(C)cc2)CC1 (stereo not given) | 3 | 1 | 0.71 | 99 | 3 | 98
Cc1ccc(C(=O)NCCSC(C)(C)C)cc1 | 22 | -31 | 4.1* | 128 | 125 | 86
Cn1c(-c2ccccc2)cc2c3no[n+]([O-])c3ccc21 | 6 | -34 | 1.5 | 130* | 0 | 103
CCOC(=O)c1c(C)oc2c1c1c(c3ccccc32)OCN(Cc2cccnc2)C1 | -26 | -7 | 4.7* | 106 | 77 | 126
Cc1cccc2nc(CSc3ccc(Cl)cc3)cn12 | 16 | -34 | . | 132* | 102 | 91
CN(CCc1ccccn1)C(=O)CCc1nnc(CCCc2ccccc2)o1 | -1 | -38 | 2.3 | 133* | 2 | 103
CN(C)c1ccc(C2SCCN2C(=O)c2ccc([N+](=O)[O-])cc2)cc1 (stereo not given) | 20 | 12 | 1.1 | 89 | 3 | 87
COC(=O)c1cc(-c2ccc(Br)cc2)on1 | 18 | 6 | 1.2 | 95 | 7 | 92
Nc1nnc(-c2ccc(Cl)cc2Cl)s1 | 5 | -53 | 2.6 | 147* | 30 | 100
COc1ccc(-c2cc(CNC(=O)CN(C)Cc3ccccc3)on2)cc1 | 12 | 0 | 1.1 | 100 | 1 | 99
CC(C)N1CCc2c(sc(NC(=S)NC(=O)c3ccccc3)c2C#N)C1 | -9 | -38 | 0.45 | 134* | 30 | 110
O=C(CCS(=O)(=O)c1cccs1)Nc1ccc(C(=O)NCc2cccs2)cc1 | 0 | -3 | 0.89 | 103 | 9 | 101
SMILES | STAT3 inh | STAT1 blocker | NF-kB neuron act | STAT1 act | APP 5'UTR act | STAT3 act
CCOc1ccc(-c2nnc(-c3ccncc3)o2)cc1 | 17 | -36 | 2.7 | 133* | 61 | 89
COc1ccc(NC(=O)CCC(=O)NCCO)cc1 | 9 | 0 | 1 | 100 | 13 | 98
COc1ccc(-n2ncc3c(N4CCC(C(N)=O)CC4)ncnc32)cc1 | -17 | -35 | 3.8* | 132* | 102 | 121
CCOc1ccc(/C=C\C(C)=N\O)cc1 | 13 | -31 | 5.1* | 128 | 121 | 92
Cc1ccc(/C=N/Nc2ccc(Cl)c(C(=O)O)c2)s1 | -31 | -49 | 8* | 143* | 166* | 129
CCn1cnc2cc(NCc3nc4ccccc4n3Cc3ccccc3)ccc21 | -5 | -47 | 0.55 | 148* | 168* | 108
Cn1c(-c2ccc(Br)o2)nc2cc(Br)ccc21 | -4 | -42 | 5.3* | 138* | . | 109
CC(C)CCn1c(N2CCc3ccccc3C2)nc2c1c(=O)[nH]c(=O)n2C | 2 | 1 | 1.2 | 98 | 22 | 99
Cc1ccc(S(=O)(=O)Nc2ccc(O)c(Sc3ncn[nH]3)c2)cc1 | 2 | 2 | 0.9 | 97 | 2 | 99
CC(C)c1ccc(S(=O)(=O)/N=C2/C=CC(=O)c3ccccc32)cc1 | -33 | 7 | . | 94 | -17 | 135*
CCCCCOC(=O)Nc1nnc(CCC)s1 | 2 | -7 | 1.2 | 106 | -6 | 101
O=C(NCC1CCCO1)c1cc(-c2ccc(Cl)cc2Cl)on1 (stereo not given) | 35 | -29 | 3.4* | 126 | 66 | 72
Cc1ccc(-n2nc(C)c3c2OC(N)=C(C#N)C3c2ccco2)cc1 (stereo not given) | -36 | -2 | 1.1 | 102 | 6 | 140*
COc1ccc(CNCC(O)(c2ccc(F)cc2)c2ccc(F)cc2)cc1 | 3 | 7 | 0.98 | 93 | 66 | 99
O=C(c1ccccn1)N(Cc1cccs1)C1(C(=O)NC2CCCCC2)CCCCC1 | 0 | 4 | 0.86 | 97 | -5 | 100
Cc1cc(N)n2ncc(-c3cccc(Br)c3)c2n1 | -16 | -46 | 2.1 | 142* | 96 | 115
CN(C)c1cccc(C(=O)OCC(=O)N2CCc3ccccc3C2)c1 | -8 | -8 | 1.1 | 106 | 32 | 108
O=C(COc1ccc(F)cc1)c1ccc2c(c1)CCCC2 | 8 | -42 | . | 137* | 71 | 102
FC(F)Oc1ccc(NC(=S)NCC2COc3ccccc3O2)cc1 (stereo not given) | 4 | 3 | 1.1 | 98 | 3 | 95
O=C(N/N=C/C(Cl)=C/c1ccccc1)c1ccncc1 | 12 | 0 | 1.6 | 100 | -2 | 92
O=C(NC(=S)Nc1ccc(Br)cn1)c1cccs1 | -84 | -112 | 4* | 204* | 195* | 168*
Clc1ccc(-c2nc3n(n2)Cc2ccccc2-3)cc1 | 8 | -42 | 6.1* | 150* | 139* | 96
CCN(CC)S(=O)(=O)c1ccc(C(=O)Nc2ccc3c(c2)OCO3)cc1 | -2 | -2 | 0.96 | 99 | 18 | 105
